Activity calls are given as the source filed them. The calls are words filed in the database; no cut-off is given here.
What was measured:
[1] = Metabolic stability in human liver microsomes assessed as compound remaining at 1 uM after 0.5 hrs; format: ADME; conditions: read-out: Stability
[2] = target: T1, Mineralocorticoid receptor (Homo sapiens) (UniProt P08235); test: Agonist activity at human mineralocorticoid receptor by cell-based assay
T1 sequence (whole entry): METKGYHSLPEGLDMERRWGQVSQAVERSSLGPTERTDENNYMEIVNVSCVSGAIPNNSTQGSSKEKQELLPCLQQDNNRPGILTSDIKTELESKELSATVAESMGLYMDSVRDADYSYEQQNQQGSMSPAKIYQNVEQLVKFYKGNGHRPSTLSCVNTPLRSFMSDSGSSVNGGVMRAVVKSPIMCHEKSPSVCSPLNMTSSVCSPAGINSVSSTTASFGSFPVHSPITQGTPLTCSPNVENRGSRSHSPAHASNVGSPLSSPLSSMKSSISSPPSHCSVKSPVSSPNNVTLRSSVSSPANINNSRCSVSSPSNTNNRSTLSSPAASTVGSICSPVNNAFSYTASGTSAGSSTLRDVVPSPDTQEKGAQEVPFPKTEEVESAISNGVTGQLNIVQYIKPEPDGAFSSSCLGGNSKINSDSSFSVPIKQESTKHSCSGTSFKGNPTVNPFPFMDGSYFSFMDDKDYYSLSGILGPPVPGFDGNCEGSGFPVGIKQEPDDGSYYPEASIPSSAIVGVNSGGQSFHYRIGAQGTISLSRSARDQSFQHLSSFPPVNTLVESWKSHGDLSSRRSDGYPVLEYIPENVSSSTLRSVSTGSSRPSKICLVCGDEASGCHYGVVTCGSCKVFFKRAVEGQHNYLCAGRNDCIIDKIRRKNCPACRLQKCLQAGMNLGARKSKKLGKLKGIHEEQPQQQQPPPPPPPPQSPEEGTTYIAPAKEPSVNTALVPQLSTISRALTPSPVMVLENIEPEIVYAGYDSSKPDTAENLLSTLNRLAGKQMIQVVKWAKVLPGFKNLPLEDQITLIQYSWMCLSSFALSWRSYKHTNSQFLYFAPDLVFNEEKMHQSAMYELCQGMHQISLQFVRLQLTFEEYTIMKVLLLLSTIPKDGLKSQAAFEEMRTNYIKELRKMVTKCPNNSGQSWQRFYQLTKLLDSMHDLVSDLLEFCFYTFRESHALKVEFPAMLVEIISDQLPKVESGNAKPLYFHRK

[3] = target: Estrogen receptor beta (Homo sapiens, UniProt Q92731); test: Antagonist activity at human estrogen receptor beta assessed as inhibition of agonist-induced protein interaction with steroid receptor co-activator peptide by cell-based reporter gene assay
Estrogen receptor beta, sequence (Q92731 whole entry): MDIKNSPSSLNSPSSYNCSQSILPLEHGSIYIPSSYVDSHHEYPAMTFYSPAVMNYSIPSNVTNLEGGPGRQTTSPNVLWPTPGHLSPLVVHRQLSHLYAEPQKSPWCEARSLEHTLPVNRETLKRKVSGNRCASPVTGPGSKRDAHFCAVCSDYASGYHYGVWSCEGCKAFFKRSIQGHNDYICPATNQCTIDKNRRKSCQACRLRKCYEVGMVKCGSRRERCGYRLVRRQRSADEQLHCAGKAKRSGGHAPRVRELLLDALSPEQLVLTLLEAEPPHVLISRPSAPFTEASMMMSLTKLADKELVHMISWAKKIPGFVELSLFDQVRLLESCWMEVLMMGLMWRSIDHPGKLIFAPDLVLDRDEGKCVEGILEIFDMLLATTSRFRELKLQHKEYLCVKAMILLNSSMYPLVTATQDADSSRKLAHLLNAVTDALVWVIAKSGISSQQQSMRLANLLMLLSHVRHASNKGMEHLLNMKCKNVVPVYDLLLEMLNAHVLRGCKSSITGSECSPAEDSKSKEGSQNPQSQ

[4] = test system: Rattus norvegicus; test: Dose normalized AUC in Wistar han rat at 2 mg/kg, po; format: ADME, organism-based; conditions: in vivo
Method in brief: (§1)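 Wistar Han rats. IV dose 1 mg/kg in DMSO/PEG200/water (10:60:30), n=2. Oral dose 2 mg/kg in imwitor/tween (1:1) by gavage, n=3. Values are averages. Derived: F%, plasma clearance, Vdss, terminal half-life and oral AUC normalized to dose.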

[5] = Terminal half life in Wistar han rat at 2 mg/kg, po and 1 mg/kg, iv; format: ADME, organism-based; conditions: in vivo, read-out: beta t1/2 (converted); method in brief: as §1
[6] = Metabolic stability in rat liver microsomes assessed as compound remaining at 1 uM after 0.5 hrs; format: ADME; conditions: read-out: Stability
[7] = Volume of distribution at steady state in Wistar han rat at 2 mg/kg, po and 1 mg/kg, iv; format: ADME, organism-based; conditions: in vivo, read-out: Vdss; method in brief: as §1
[8] = target: T2, Estrogen receptor (Homo sapiens, UniProt P03372); test: Antagonist activity at human estrogen receptor alpha expressed in CHOK1 cells assessed as inhibition of beta-estradiol-induced protein interaction with steroid receptor co-activator peptide after overnight incubation by beta-galactosidase reporter gene assay; format: cell-based, CHO-K1
T2 sequence (P03372 whole entry): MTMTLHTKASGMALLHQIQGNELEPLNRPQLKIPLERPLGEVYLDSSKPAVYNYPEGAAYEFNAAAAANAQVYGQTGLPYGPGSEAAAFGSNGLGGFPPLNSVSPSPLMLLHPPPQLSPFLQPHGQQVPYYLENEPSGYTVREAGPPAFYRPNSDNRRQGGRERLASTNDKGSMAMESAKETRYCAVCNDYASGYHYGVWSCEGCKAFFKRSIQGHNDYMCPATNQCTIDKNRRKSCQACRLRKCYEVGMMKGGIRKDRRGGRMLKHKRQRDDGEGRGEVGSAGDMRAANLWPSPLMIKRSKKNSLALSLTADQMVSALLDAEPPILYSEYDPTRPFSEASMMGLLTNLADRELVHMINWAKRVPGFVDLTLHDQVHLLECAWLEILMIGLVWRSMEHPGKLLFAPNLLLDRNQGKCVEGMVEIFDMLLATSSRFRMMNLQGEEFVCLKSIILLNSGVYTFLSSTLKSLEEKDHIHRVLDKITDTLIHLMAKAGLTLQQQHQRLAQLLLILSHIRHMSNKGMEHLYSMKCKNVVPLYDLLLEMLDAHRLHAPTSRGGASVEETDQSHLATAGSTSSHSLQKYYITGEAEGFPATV

[9] = Fraction unbound in 10% rat plasma; format: ADME, cell-free; conditions: 10% plasma
Method in brief: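 Free fraction measured in the presence of 10% plasma (human or rat), taken as correlating with the free fraction in whole plasma.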

Structure (SMILES)	remaining at 0.5 h, 1 µM [1]	Activity [2]	IC50 [3]	AUC/dose [4]	half-life [5]	remaining at 0.5 h, 1 µM [6]	Vd [7]	IC50 [8]	fraction unbound [9]
C[C@H](c1ccc(F)cc1)N1C(=O)O[C@](Cc2ccccc2)(c2nc3cc(NS(C)(=O)=O)ccc3[nH]2)C1=O	93%	inactive	12 µM	0.067 µM·kg·h/mg	1.6 h	80%	1.8 L/kg	17 µM	0.064
C[C@H](c1ccc(F)cc1)N1C(=O)O[C@](Cc2ccccc2)(c2nc3cc(-c4cc[nH]n4)ccc3[nH]2)C1=O	86%	inactive	2.6 µM	0.49 µM·kg·h/mg	1.8 h	62%	1.6 L/kg	6.3 µM	0.017
C[C@H](c1ccc(F)cc1)N1C(=O)O[C@](Cc2ccccc2)(c2nc3cc(N4CCOCC4)ccc3[nH]2)C1=O	81%	inactive	5.3 µM	0.07 µM·kg·h/mg	0.69 h	92%	2.3 L/kg	6.1 µM	0.065
C[C@H](c1ccc(F)cc1)N1C(=O)O[C@](Cc2ccccc2)(c2nc3c(NS(C)(=O)=O)cccc3[nH]2)C1=O	46%	inactive	7.3 µM	0.085 µM·kg·h/mg	1.2 h	44%	3.2 L/kg	> 20 µM	0.064
Cc1nocc1-c1ccc2[nH]c([C@@]3(Cc4ccccc4)OC(=O)N([C@H](C)c4ccc(F)cc4)C3=O)nc2c1	27%	inactive	3 µM	0.79 µM·kg·h/mg	1.2 h	54%	1.9 L/kg	4.9 µM	–
C[C@H](c1ccc(F)cc1)N1C(=O)O[C@](Cc2ccccc2)(c2nc3cc(C(F)(F)F)ccc3[nH]2)C1=O	89%	inactive	2.7 µM	0.33 µM·kg·h/mg	1.7 h	41%	3.4 L/kg	3 µM	0.007
C[C@H](c1ccc(F)cc1)N1C(=O)O[C@](Cc2ccccc2)(c2nc3cc(-c4cccnc4)ccc3[nH]2)C1=O	94%	inactive	2.7 µM	0.046 µM·kg·h/mg	0.94 h	45%	5 L/kg	7.9 µM	0.008
C[C@H](c1ccc(F)cc1)N1C(=O)O[C@](Cc2ccccc2)(c2nc3cc(Cl)ccc3[nH]2)C1=O	55%	inactive	2.4 µM	0.11 µM·kg·h/mg	1.5 h	14%	4.6 L/kg	3.3 µM	0.01

Source: ChEMBL document CHEMBL3576820, “Discovery of benzimidazole oxazolidinediones as novel and selective nonsteroidal mineralocorticoid receptor antagonists” (ACS Med Chem Lett, 2015)
